The values below come from ChEMBL document CHEMBL3769384, “Discovery of Tetrahydropyrazolopyridine as Sphingosine 1-Phosphate Receptor 3 (S1P3)-Sparing S1P1 Agonists Active at Low Oral Doses” (J Med Chem, 2016).

Data set [1] is described as follows: Solubility of compound in simulated gastric fluid at pH 1.6 after 24 hrs. Format: ADME.
A short description of data set [2]: Half life in CD1 mouse at 1 mg/kg, iv after 24 hrs by LC-MS/MS analysis. Format: ADME, organism-based. To be noted: in vivo. In outline:
(§1)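 Male animals (CD rat and Beagle dog, n=3; CD1 mouse, n=5) given a 1 h i.v. infusion at 1 mg/kg. Vehicle: DMSO:10% Kleptose HPB in saline (2%:98% v/v), 0.2 mg/mL. Serial blood sampled up to 24 h and assayed by LC-MS/MS. Values from non-compartmental analysis, mean ± SD.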

Data set [3] in a line: Oral bioavailability in CD rat at 3 mg/kg after 24 hrs by LC-MS/MS analysis. In kind it is ADME, organism-based. As to conditions: in vivo. The method, boiled down: (§2)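 Oral dose as a suspension in 1% methylcellulose: CD rat 3 mg/kg (2 rats, crossover after i.v.), Beagle dog 2 mg/kg (fasted, crossover after i.v.), CD1 mouse 3 mg/kg by gavage (n=4). Blood sampled up to 24 h and assayed by LC-MS/MS. Bioavailability was referenced to the 1 h i.v. infusion at 1 mg/kg, by non-compartmental analysis.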

Data set [4] in a line: Volume of distribution at steady state in CD rat at 1 mg/kg, iv after 24 hrs by LC-MS/MS analysis. In kind it is ADME, organism-based. As to conditions: in vivo, read-out: Vdss. In outline:
as §1

Data set [5] in a line: Clearance in CD rat at 1 mg/kg, iv after 24 hrs by LC-MS/MS analysis. In kind it is ADME, organism-based. To be noted: in vivo. The method, boiled down:
as §1

Data set [6] can be described thus: Solubility of compound in FeSSIF at pH 6.5 after 24 hrs. In kind it is physicochemical.
Data set [7] is described as follows: Half life in CD rat at 1 mg/kg, iv after 24 hrs by LC-MS/MS analysis. In kind it is ADME, organism-based. To be noted: in vivo. The method, boiled down: as §1
The nature of data set [8]: Volume of distribution at steady state in CD1 mouse at 1 mg/kg, iv after 24 hrs by LC-MS/MS analysis. To be noted: in vivo, read-out: Vdss. Format: ADME, organism-based. In outline:
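Male CD1 mice with a jugular vein cannula got a 1 h IV infusion at 1 mg/kg, dosed at 0.2 mg/mL in DMSO:10% w/v Kleptose HPB in saline (2%:98% v/v). Serial tail-vein blood (ca. 25 µL) was taken up to 24 h and assayed against calibration standards in control blood. Non-compartmental analysis was used; n=5, mean ± SD.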

The nature of data set [9]: Solubility of compound in FaSSIF at pH 6.5 after 24 hrs. In kind it is physicochemical.
A short description of data set [10]: Oral bioavailability in CD1 mouse at 3 mg/kg after 24 hrs by LC-MS/MS analysis. Format: ADME, organism-based. As to conditions: in vivo. The method, boiled down: as §2
Data set [11] is described as follows: Clearance in CD1 mouse at 1 mg/kg, iv after 24 hrs by LC-MS/MS analysis. As to conditions: in vivo. In kind it is ADME, organism-based. In outline: as §1
Data set [12] deals with T1, Sphingosine 1-phosphate receptor 1 (Homo sapiens, UniProt P21453). The data set can be described thus: Agonist activity at human S1P1 receptor expressed in CHO-K1 EDG1 cells by beta-arrestin recruitment assay. In kind it is cell-based. The method, boiled down:
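CHO-K1 cells stably expressing beta-arrestin 2 and S1P1 fused to complementing beta-galactosidase fragments; grown to 80% confluency, harvested enzyme-free, resuspended in HEPES/BSA assay buffer pH 7.4. Cells at 1x10^4/well added to compound in DMSO, 90 min at 37°C/5% CO2, then 15 min at room temperature; chemiluminescent detection mix 60 min at room temperature, luminescence read.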

The target in data set [13] is Sphingosine 1-phosphate receptor 2 (Homo sapiens, UniProt O95136). The data set can be described thus: Agonist activity at human S1P2 receptor expressed in Saccharomyces cerevisiae after 24 hrs by reporter gene assay. In outline: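 S. cerevisiae with integrated S1P2 under the GPD promoter, seeded at 0.02 OD600 in histidine-free minimal medium with 5 mM 3-aminotriazole and 100 µM fluorescein-di-(β-D-glucopyranoside). Agonist-driven growth was read as fluorescein fluorescence (ex 485/em 535 nm) after 24 h at 30°C.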

The subject of data set [14] is Rattus norvegicus. The data set can be described thus: Lymphopenia activity in Lewis rat at 1 mg/kg, po measured after 24 hrs. Format: functional, organism-based.
Data set [15] concerns Rattus norvegicus. The data set can be described thus: Lymphopenia activity in Lewis rat at 1 mg/kg, po measured after 2 to 4 hrs. Format: functional, organism-based.
Data set [16] addresses T2, Sphingosine 1-phosphate receptor 4 (Homo sapiens) (UniProt O95977).
T2 sequence (whole entry): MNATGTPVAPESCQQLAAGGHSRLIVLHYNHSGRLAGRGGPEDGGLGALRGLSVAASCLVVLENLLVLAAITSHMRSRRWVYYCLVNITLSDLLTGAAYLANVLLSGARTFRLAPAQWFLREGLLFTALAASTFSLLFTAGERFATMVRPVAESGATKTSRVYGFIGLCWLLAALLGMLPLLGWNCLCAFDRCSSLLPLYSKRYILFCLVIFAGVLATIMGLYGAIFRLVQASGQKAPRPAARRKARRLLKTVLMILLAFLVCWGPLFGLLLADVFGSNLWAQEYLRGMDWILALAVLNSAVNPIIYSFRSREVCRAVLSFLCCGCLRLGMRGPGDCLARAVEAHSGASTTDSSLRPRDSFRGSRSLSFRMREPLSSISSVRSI
The data set can be described thus: Agonist activity at human S1P4 receptor expressed in CHO-K1 cells by aequorin calcium accumulation assay. Format: functional, cell-based. In outline:
(§3)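 CHO-K1 aequorin lines revived in DMEM F12 with 10% charcoal-stripped FBS, recovered 30 min at 37°C, then loaded 18-24 h at room temperature in the dark with 5 µM coelenterazine at 2.5x10^6 cells/mL. Cells were added at 1x10^5/well to compound, and flash luminescence was recorded immediately.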

Data set [17] has as its target Sphingosine 1-phosphate receptor 5 (Homo sapiens, UniProt Q9H228). The data set can be described thus: Agonist activity at human S1P5 receptor expressed in CHO-K1 cells by aequorin calcium accumulation assay. Format: functional, cell-based. In outline:
as §3

Data set [18] concerns the target T1, Sphingosine 1-phosphate receptor 1. Nature of the data set: Agonist activity at human S1P1 receptor by receptor internalisation assay.
For data set [19], the system named is Rattus norvegicus. Nature of the data set: Lymphopenia activity in Lewis rat at 0.3 mg/kg, po measured after 24 hrs. Format: functional, organism-based. The method, boiled down:
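Male Lewis rats (300-350 g) bled by venepuncture the day before dosing. Compound given orally at 0.1-3 mg/kg, or vehicle (1% methylcellulose, 4 mL/kg). Blood taken 0.25-54 h post-dose and lymphocytes counted on an automatic haematology analyser.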

Data set [20] in a line: Half life in beagle dog at 1 mg/kg, iv after 24 hrs by LC-MS/MS analysis. To be noted: in vivo. Format: ADME, organism-based, Canis lupus familiaris. In outline: as §1
Data set [21] can be described thus: Oral bioavailability in beagle dog at 2 mg/kg 24 hrs by LC-MS/MS analysis. To be noted: in vivo. In kind it is ADME, organism-based, Canis lupus familiaris. In outline: as §2
Data set [22] is described as follows: Volume of distribution at steady state in beagle dog at 1 mg/kg, iv after 24 hrs by LC-MS/MS analysis. Format: ADME, organism-based, Canis lupus familiaris. As to conditions: in vivo, read-out: Vdss. The method, boiled down: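 Three fasted male Beagle dogs got a 1 h IV infusion at 1 mg/kg, dosed at 0.2 mg/mL in DMSO:10% w/v Kleptose HPB in saline (2%:98% v/v). Blood went into K-EDTA tubes predose to 24 h, from a cephalic cannula to 2 h and by jugular venepuncture after. Analysis was LC-MS/MS (LLQ 1 ng/mL) with non-compartmental parameters; mean n=3 ± SD.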

Data set [23] in a line: Clearance in beagle dog at 1 mg/kg, iv after 24 hrs by LC-MS/MS analysis. In kind it is ADME, organism-based, Canis lupus familiaris. To be noted: in vivo. The method, boiled down:
as §1

Each structure is given as a SMILES string. Calls of active or inactive are those of the source. No cut-off for these calls is given here.

T1 sequence (P21453 whole entry, the tested form may be a part): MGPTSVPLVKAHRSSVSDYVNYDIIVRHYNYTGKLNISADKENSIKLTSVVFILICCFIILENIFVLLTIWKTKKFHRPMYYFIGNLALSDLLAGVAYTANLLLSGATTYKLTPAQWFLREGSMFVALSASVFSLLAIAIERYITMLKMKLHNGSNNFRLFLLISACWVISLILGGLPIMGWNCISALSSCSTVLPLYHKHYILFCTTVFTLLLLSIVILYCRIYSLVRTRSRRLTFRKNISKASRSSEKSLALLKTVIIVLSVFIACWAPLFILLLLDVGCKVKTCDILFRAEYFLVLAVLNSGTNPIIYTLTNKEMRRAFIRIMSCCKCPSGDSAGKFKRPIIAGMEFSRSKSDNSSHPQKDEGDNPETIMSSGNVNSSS
Chain of Sphingosine 1-phosphate receptor 5 (Q9H228 whole entry): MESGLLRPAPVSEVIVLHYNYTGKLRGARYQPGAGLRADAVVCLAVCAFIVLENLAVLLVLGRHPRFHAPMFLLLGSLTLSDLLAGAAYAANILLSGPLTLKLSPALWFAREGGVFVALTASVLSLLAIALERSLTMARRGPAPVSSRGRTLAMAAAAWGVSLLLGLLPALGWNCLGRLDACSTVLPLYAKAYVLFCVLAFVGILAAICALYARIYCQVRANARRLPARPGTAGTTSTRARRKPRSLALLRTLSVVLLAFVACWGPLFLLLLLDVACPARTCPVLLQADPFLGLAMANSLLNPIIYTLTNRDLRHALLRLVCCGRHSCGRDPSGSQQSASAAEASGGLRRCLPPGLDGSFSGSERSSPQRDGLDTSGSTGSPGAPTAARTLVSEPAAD
Chain of Sphingosine 1-phosphate receptor 2 (O95136 whole entry): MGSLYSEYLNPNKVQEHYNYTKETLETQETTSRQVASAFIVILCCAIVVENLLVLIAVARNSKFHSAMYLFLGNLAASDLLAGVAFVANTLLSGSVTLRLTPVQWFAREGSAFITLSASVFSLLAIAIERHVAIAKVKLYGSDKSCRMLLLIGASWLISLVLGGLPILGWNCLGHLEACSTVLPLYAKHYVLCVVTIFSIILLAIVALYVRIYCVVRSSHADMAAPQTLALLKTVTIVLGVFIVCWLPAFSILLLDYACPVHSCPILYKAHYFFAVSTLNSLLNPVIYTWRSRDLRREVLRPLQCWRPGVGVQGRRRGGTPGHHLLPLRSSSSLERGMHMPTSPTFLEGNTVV

Take `Cc1c2c(nn1-c1nnc(-c3ccc(OC(C)C)c(Cl)c3)s1)CCN(CCC(=O)O)C2.O=C(O)C(F)(F)F`: the solubility at 24 h was 37 µg/mL in [1], 4 µg/mL in data set [6] and 3 µg/mL in data set [9]. The half-life in [2] is 3.8 h; in [7], 4.4 h. In addition, the figures for the bioavailability in data set [3] and in data set [10] were 48% and 79%, respectively. The Vd in [4] is 3.7 L/kg; in data set [8] it was 3.3 L/kg. For the same molecule, the clearance in data set [5] was 24 mL/min/kg; in data set [11] it was 16 mL/min/kg.
`Cc1c2c(nn1-c1nnc(-c3ccc(OC(C)C)c(Cl)c3)s1)CCN(CCC(=O)O)C2`: the maximal effect (Emax) in data set [12] was 83%; in data set [13], 0%; in data set [16] it was 7%; in data set [17], 63%; in [18] it was 109%. Further, the result in the data set with Rattus norvegicus [14], in the data set on Rattus norvegicus [15] and in the data set on Rattus norvegicus [19] was Active.
On to `Cc1c2c(nn1-c1nnc(-c3ccc(OC(C)C)c(Cl)c3)s1)CCN(CCC(=O)O)C2.Cl`, for which the solubility at 24 h is 7 µg/mL in data set [1], 46 µg/mL in data set [6] and 16 µg/mL in [9]. In data set [20], this molecule had a half-life of 6.5 h. In data set [21], this molecule registered a bioavailability of 44%. Also, in data set [22], the Vd was 5.3 L/kg. This molecule also yielded a clearance in data set [23] of 33 mL/min/kg.
